ChEMBL document CHEMBL4422663, “Suppression of Tumor Growth and Metastases by Targeted Intervention in Urokinase Activity with Cyclic Peptides” (J Med Chem, 2019)
The source made the active and inactive calls. The rule behind the calls is not given here. Positions of bridges follow the written chain, without caps; N, C: chain ends. Residues, ends and D or L forms follow the SMILES beside them.

Experiments:
[1] = biological target: Tissue-type plasminogen activator (Mus musculus, UniProt P11214); experiment: Inhibition of mouse tissue-type plasminogen activator preincubated for 15 mins followed by chromogenic substrate addition
Tissue-type plasminogen activator (Mus musculus, UniProt P11214), sequence (P11214 whole entry): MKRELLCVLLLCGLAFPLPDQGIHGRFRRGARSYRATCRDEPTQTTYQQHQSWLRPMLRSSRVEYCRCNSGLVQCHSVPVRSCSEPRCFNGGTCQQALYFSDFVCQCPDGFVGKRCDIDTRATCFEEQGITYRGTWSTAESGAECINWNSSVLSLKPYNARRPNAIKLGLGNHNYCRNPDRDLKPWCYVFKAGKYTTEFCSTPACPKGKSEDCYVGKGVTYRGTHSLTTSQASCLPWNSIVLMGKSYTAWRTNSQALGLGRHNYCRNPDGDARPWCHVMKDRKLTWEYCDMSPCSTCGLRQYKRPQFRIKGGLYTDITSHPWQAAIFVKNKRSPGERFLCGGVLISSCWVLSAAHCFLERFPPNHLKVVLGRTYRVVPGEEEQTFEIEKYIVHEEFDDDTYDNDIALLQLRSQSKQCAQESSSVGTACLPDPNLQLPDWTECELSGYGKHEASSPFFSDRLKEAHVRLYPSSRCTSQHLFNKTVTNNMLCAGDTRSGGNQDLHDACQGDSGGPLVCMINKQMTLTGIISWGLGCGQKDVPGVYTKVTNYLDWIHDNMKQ

[2] = biological target: T1, Urokinase-type plasminogen activator (Mus musculus, UniProt P06869); experiment: Inhibition of mouse uPA
T1 sequence (P06869 21-178 limits assumed): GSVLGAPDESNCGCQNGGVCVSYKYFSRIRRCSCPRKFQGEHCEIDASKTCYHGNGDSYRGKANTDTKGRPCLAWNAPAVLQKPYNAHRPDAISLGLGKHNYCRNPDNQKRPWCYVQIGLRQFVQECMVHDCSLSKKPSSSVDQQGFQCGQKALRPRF
T1 sequence (P06869 180-433 limits assumed): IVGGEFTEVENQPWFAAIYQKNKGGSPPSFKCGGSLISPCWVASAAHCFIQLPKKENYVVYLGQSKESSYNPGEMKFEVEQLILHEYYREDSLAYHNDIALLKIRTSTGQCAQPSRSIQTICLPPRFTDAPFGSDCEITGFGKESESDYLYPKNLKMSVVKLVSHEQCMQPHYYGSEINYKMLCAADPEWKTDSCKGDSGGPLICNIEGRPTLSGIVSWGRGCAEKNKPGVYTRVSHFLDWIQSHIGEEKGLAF

Plasminogen [3] = biological target: Plasminogen (Mus musculus, UniProt P20918); experiment: Inhibition of mouse plasmin preincubated for 15 mins followed by chromogenic substrate addition
Plasminogen (Mus musculus, UniProt P20918), sequence (P20918 98-581 limits assumed): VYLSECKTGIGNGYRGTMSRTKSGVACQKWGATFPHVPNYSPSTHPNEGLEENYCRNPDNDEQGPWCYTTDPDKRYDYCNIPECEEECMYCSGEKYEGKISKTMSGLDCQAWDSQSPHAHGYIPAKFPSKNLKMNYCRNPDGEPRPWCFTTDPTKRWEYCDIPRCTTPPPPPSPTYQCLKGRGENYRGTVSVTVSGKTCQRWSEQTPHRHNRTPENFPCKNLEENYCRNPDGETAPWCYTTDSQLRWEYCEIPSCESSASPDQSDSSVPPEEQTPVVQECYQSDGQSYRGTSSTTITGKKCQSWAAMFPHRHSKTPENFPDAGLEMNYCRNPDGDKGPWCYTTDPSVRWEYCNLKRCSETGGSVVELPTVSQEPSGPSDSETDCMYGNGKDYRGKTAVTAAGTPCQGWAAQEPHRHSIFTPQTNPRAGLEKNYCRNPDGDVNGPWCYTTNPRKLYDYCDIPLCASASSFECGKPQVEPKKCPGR
Plasminogen (Mus musculus, UniProt P20918), sequence (P20918 582-812 limits assumed): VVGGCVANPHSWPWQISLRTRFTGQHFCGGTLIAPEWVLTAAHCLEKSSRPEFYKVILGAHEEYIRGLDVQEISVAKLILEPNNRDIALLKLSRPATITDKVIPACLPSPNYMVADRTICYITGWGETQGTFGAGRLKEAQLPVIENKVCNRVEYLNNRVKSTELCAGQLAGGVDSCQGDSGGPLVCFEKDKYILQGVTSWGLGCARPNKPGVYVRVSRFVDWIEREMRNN

Plasminogen [4] = biological target: Plasminogen (Homo sapiens, UniProt P00747); experiment: Inhibition of human plasmin preincubated for 15 mins followed by chromogenic substrate addition
Prothrombin [5] = biological target: Prothrombin (Mus musculus, UniProt P19221); experiment: Inhibition of mouse thrombin preincubated for 15 mins followed by chromogenic substrate addition
[6] = biological target: Vitamin K-dependent protein C (Homo sapiens, UniProt P04070); experiment: Inhibition of human activated protein C preincubated for 15 mins followed by chromogenic substrate addition
Vitamin K-dependent protein C, sequence (P04070 43-197 limits assumed): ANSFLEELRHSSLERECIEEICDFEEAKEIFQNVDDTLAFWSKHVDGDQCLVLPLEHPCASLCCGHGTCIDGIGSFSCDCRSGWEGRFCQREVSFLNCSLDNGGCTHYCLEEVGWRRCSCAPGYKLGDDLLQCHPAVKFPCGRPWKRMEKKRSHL
Vitamin K-dependent protein C, sequence (P04070 212-461 limits assumed): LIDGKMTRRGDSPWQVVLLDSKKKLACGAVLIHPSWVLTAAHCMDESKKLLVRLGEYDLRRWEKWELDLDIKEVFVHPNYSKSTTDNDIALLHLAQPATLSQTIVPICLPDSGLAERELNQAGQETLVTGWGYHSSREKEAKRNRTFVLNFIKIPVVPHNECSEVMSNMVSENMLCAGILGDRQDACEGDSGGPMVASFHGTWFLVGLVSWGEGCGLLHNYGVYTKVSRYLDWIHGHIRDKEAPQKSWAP

[7] = biological target: Urokinase-type plasminogen activator (Mus musculus) (UniProt P06869); experiment: Inhibition of the intrinsic peri-cellular uPA in mouse CT26 cells assessed as reduction in cell invasion at 33 to 100 uM by Transwell invasion assay relative to control
Urokinase-type plasminogen activator (Mus musculus), sequence (P06869 21-178 limits assumed): as the sequence (P06869 21-178 limits assumed) above
Urokinase-type plasminogen activator (Mus musculus), sequence (P06869 180-433 limits assumed): as the sequence (P06869 180-433 limits assumed) above

[8] = biological target: T1, Urokinase-type plasminogen activator; experiment: Inhibition of mouse uPA preincubated for 15 mins followed by chromogenic substrate addition
[9] = biological target: Urokinase-type plasminogen activator (Homo sapiens, UniProt P00749); experiment: Inhibition of human uPA preincubated for 15 mins followed by chromogenic substrate addition
Plasma kallikrein [10] = biological target: Plasma kallikrein (Mus musculus, UniProt P26262); experiment: Inhibition of mouse plasma kallikrein preincubated for 15 mins followed by chromogenic substrate addition
Plasma kallikrein (Mus musculus, UniProt P26262), sequence (P26262 20-390 limits assumed): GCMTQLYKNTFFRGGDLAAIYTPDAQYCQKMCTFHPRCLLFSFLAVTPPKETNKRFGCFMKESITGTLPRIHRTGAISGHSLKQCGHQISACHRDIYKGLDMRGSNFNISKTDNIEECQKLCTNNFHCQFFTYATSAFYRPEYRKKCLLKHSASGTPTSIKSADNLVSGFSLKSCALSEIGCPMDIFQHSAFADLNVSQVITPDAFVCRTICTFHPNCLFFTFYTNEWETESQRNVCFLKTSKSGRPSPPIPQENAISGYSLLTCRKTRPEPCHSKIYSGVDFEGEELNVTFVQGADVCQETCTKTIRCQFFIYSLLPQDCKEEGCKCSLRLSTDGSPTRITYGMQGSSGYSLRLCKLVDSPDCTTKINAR
Plasma kallikrein (Mus musculus, UniProt P26262), sequence (P26262 391-638 limits assumed): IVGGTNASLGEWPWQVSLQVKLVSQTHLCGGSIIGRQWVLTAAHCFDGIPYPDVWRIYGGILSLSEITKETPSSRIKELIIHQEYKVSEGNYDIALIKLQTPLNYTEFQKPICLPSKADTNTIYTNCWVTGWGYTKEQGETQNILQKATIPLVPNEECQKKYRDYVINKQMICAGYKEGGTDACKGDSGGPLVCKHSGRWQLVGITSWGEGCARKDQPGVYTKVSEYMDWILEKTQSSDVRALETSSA

Coagulation factor XI = Coagulation factor XI (Homo sapiens, UniProt P03951); experiment: Inhibition of human factor 11a preincubated for 15 mins followed by chromogenic substrate addition
Coagulation factor XI, sequence (P03951 19-387 limits assumed): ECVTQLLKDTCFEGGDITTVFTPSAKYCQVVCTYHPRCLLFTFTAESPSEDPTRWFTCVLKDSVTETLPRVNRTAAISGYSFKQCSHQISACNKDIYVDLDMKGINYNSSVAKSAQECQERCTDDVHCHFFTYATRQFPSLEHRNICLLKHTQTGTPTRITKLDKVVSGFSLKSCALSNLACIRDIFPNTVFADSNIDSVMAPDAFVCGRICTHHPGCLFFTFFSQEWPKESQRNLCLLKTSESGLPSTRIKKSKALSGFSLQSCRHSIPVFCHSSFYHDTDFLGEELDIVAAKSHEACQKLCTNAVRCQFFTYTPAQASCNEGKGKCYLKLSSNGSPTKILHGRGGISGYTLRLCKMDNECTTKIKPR
Coagulation factor XI, sequence (P03951 388-625 limits assumed): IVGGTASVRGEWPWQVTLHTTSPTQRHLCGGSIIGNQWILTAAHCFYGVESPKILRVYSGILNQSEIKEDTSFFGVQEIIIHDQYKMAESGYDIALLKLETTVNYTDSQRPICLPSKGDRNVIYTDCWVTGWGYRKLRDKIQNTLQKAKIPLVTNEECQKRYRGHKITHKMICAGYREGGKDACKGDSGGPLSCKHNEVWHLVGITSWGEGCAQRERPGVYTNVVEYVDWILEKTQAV

[11] = biological target: Urokinase-type plasminogen activator (Mus musculus) (UniProt P06869); experiment: Binding affinity to mouse uPA assessed as dissociation rate constant after 600 secs by SPR assay
[12] = Inhibition of mouse trypsin preincubated for 15 mins followed by chromogenic substrate addition
[13] = biological target: T2, Suppressor of tumorigenicity 14 protein (Homo sapiens, UniProt Q9Y5Y6); experiment: Inhibition of human matriptase preincubated for 15 mins followed by chromogenic substrate addition
T2 sequence (Q9Y5Y6 whole entry): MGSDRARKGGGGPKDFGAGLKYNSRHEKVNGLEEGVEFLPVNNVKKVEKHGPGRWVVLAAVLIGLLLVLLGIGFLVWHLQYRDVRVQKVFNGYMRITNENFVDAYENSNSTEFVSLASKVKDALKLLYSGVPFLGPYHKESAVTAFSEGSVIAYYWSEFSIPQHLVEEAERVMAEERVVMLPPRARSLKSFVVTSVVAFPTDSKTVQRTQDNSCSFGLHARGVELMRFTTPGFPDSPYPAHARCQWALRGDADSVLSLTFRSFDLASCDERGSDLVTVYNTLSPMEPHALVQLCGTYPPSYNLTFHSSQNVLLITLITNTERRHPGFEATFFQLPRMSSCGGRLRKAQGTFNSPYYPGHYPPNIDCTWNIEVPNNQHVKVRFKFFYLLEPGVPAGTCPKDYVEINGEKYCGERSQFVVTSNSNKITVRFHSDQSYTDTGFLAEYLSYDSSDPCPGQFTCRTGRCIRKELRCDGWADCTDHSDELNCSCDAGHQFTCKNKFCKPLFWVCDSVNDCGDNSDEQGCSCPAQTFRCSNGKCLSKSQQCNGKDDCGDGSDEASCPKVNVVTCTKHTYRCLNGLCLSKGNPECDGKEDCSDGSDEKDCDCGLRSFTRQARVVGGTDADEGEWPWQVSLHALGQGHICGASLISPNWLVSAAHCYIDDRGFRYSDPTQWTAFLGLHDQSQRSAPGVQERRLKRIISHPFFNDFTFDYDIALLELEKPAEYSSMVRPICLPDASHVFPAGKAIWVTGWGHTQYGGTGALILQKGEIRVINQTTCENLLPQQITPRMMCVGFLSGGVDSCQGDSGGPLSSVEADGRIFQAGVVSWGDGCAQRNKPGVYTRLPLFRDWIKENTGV

CT26 [14] = experiment: Cytotoxicity against mouse CT26 cells at 100 uM; type: cell-based; details: ct26, 100 µM
Prothrombin [15] = biological target: Prothrombin (Homo sapiens, UniProt P00734); experiment: Inhibition of human thrombin preincubated for 15 mins followed by chromogenic substrate addition
[16] = biological target: Urokinase-type plasminogen activator (Mus musculus) (UniProt P06869); experiment: Inhibition of the intrinsic peri-cellular uPA in mouse CT26 cells assessed as reduction in cell migration at 30 to 100 uM measured every hour by wound healing assay relative to control; type: cell-based
[17] = biological target: Tissue-type plasminogen activator (Homo sapiens, UniProt P00750); experiment: Inhibition of human tissue-type plasminogen activator preincubated for 15 mins followed by chromogenic substrate addition
Tissue-type plasminogen activator (Homo sapiens, UniProt P00750), sequence (P00750 whole entry): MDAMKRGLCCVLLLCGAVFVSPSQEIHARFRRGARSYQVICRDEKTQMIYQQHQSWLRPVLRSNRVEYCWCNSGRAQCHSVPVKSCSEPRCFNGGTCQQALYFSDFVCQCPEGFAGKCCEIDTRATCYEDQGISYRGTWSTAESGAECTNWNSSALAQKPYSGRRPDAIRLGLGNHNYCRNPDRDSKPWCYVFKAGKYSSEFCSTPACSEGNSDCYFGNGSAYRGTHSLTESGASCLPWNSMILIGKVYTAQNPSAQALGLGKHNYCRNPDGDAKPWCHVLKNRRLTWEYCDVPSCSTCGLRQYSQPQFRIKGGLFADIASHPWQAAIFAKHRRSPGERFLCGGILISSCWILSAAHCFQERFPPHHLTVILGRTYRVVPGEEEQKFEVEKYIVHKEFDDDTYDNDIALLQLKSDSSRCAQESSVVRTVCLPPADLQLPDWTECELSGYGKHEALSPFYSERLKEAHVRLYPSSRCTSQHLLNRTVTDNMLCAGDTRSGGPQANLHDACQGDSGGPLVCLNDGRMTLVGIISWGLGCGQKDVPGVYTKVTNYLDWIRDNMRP

[18] = biological target: T1, Urokinase-type plasminogen activator; experiment: Binding affinity to mouse uPA by SPR assay
[19] = biological target: T1, Urokinase-type plasminogen activator; experiment: Inhibition of mouse uPA serine protease domain preincubated for 15 mins followed by chromogenic substrate addition
Plasma kallikrein [20] = biological target: Plasma kallikrein (Homo sapiens, UniProt P03952); experiment: Inhibition of human plasma kallikrein preincubated for 15 mins followed by chromogenic substrate addition
[21] = biological target: T1, Urokinase-type plasminogen activator; experiment: Binding affinity to mouse uPA expressed in HEK2936E cells by ITC assay
CT26 [22] = experiment: Antimetastatic activity against GFP-fused mouse CT26 cells allografted in Balb/c mouse assessed as reduction in tumor nodule numbers at 12.3 mg/kg, ip administered daily for 15 days by fluorescence-based assay; type: functional, organism-based
Method in brief: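 Lung metastasis model: male Balb/c mice (~20 g, 6/group) given 10^6 GFP-CT-26 cells i.v. with peptide or saline, daily i.p. dosing Day 1–15, sacrificed Day 16. Surface tumor nodules on pleural surfaces counted per lung after soaking in formaldehyde.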

CT26 [23] = experiment: Anti-tumor activity against […] mouse CT26 cells allografted in Balb/c mouse assessed as tumor growth inhibition at 12.3 mg/kg, ip administered daily for 15 days and measured on day 16 by […]; type: functional; details: read-out: TGI
Method in brief: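 CT-26 cells implanted subcutaneously in right flank of Balb/c mice; once tumors reached about 150~200 mm3, daily intraperitoneal dosing with peptide or saline for 15 days. Mice sacrificed on Day 16; tumors resected and weighed; tumor growth reduction relative to saline group.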

CT26 [24] = experiment: Antimetastatic activity against mouse CT26 cells allografted in Balb/c mouse assessed as reduction genomic DNA of metastatic cells at 12.3 mg/kg, ip administered daily for 15 days by qPCR analysis; type: functional, organism-based
Method in brief: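 Male Balb/c mice (~20 g, 6/group) given 10^6 GFP-CT-26 cells i.v. in 200 µl mixed with peptide or saline, then daily i.p. peptide Day 1–15; sacrificed Day 16. Lung total DNA isolated after homogenization; 200 ng per SYBR Green qPCR, quantified against standard curve of CT-26 DNA spiked into normal lung DNA (0.135%-100%).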

CT26 [25] = experiment: Antimetastatic activity against GFP-fused mouse CT26 cells allografted in Balb/c mouse assessed as reduction in hyperplastic weights at 12.3 mg/kg, ip administered daily for 15 days by fluorescence-based assay; type: functional, organism-based
Method in brief: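 Lung metastasis model: male Balb/c mice (~20 g, 6/group) given 10^6 GFP-CT-26 cells i.v. with peptide or saline, then daily i.p. dosing Day 1–15. Lungs resected and weighed immediately at sacrifice on Day 16; hyperplastic weight = lung weight minus weight of lungs from non-implanted normal mice.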

CT26 [26] = experiment: Antimetastatic activity against GFP-fused mouse CT26 cells allografted in Balb/c mouse assessed as reduction in relative fluorescence at 12.3 mg/kg, ip administered daily for 15 days by fluorescence-based assay; type: functional, organism-based
Method in brief: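 Lung metastasis model: male Balb/c mice (~20 g, 6/group) given 10^6 GFP-CT-26 cells i.v. with peptide or saline, daily i.p. dosing Day 1–15, sacrificed Day 16. Resected lungs imaged for GFP with 488 nm excitation, emission 520; signal collected over 20×20 mm2 per lung; non-implanted normal group used for background subtraction.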

[27] = biological target: Urokinase-type plasminogen activator (Mus musculus) (UniProt P06869); experiment: Inhibition of the intrinsic peri-cellular uPA in mouse CT26 cells assessed as reduction in cell invasion measured every hour by transwell assay; type: cell-based
[28] = Toxicity in Balb/c mouse allografted with mouse CT26 cells assessed as effect on body weight at 12.3 mg/kg, ip administered daily for 15 days; type: organism-based; details: in vivo, 360 h
Method in brief: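 CT-26 tumour-bearing Balb/c mice dosed i.p. daily with peptide or saline; body weights recorded daily over the 15 days.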

CT26 [29] = experiment: Antimetastatic activity against mouse CT26 cells allografted in Balb/c mouse at 12.3 mg/kg, ip administered daily for 15 days by hematoxylin and eosin staining -based assay; type: functional, organism-based
Method in brief: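 Lung metastasis model: male Balb/c mice given 10^6 GFP-CT-26 cells i.v., daily i.p. dosing Day 1–15, sacrificed Day 16. Formalin-fixed, paraffin-embedded lung sections stained with H&E for histology alongside normal lungs.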

MCF7 = experiment: Anti-invasive activity in human MCF7 cells at 100 uM measured every hour by transwell assay; type: functional, cell-based
[30] = biological target: Urokinase-type plasminogen activator (Mus musculus) (UniProt P06869); experiment: Inhibition of the intrinsic peri-cellular uPA in mouse CT26 cells assessed as reduction in cell migration at 100 uM measured every hour by wound healing assay relative to control; type: cell-based
[31] = biological target: Urokinase-type plasminogen activator (Mus musculus) (UniProt P06869); experiment: Inhibition of the intrinsic peri-cellular uPA in mouse CT26 cells assessed as reduction in cell invasion at 100 uM […] by transwell assay; type: cell-based
Method in brief: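 CT-26 cells, 2×10^5 per Matrigel-coated Transwell top chamber in serum-free DMEM with peptide; 10% serum medium below. After 24 h, invaded underside cells stained with 0.1% crystal violet, eluted in 33% acetic acid, read at A570 and normalized to untreated (100%). Triplicates. The legend gives a 0.1–100 μM dose range, with IC50 derived from the dose-response.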

Row | SMILES | Ki [1] | Ki [2] | Ki (Plasminogen [3]) | Ki (Plasminogen [4]) | Ki (Prothrombin [5]) | Ki [6] | Ki [8] | Ki [9] | Ki (Plasma kallikrein [10]) | Ki (Coagulation factor XI) | Ki [12] | Ki [13] | Activity (CT26 [14]) | Ki (Prothrombin [15]) | inhibition [16] | Ki [17] | Kd [18] | Ki [19] | Ki (Plasma kallikrein [20]) | Kd [21] | other results
1 | CC[C@H](C)[C@@H]1NC(=O)[C@H](Cc2ccc(O)cc2)NC(=O)[C@H](CCCNC(=N)N)NC(=O)[C@H](CO)NC(=O)[C@H](Cc2ccc(O)cc2)NC(=O)[C@H](C)NC(=O)[C@@H]2CCCN2C(=O)[C@@H](NC(C)=O)CSSC[C@@H](C(N)=O)NC(=O)CNC1=O (Ac-CPAYSRYIGC-NH2; disulfide 1-10) | > 25 µM | 0.02 µM | > 25 µM | > 25 µM | > 25 µM | > 25 µM | 0.02 µM | 0.903 µM | > 25 µM | > 25 µM | 1.6 µM | > 25 µM | Non-Toxic | > 25 µM | 30% | > 25 µM | 0.0147 µM | 0.246 µM | > 25 µM | 0.0421 µM | inhibition [7]: 70 to 80%; K [11]: 0.0064 s⁻¹
2 | CC(=O)N[C@H]1CSSC[C@@H](C(N)=O)NC(=O)[C@H](CC(=O)O)NC(=O)[C@H](CC(C)C)NC(=O)[C@H](Cc2ccc(O)cc2)NC(=O)[C@H](CCCNC(=N)N)NC(=O)[C@H](CO)NC(=O)[C@H](Cc2ccc(O)cc2)NC(=O)[C@H](C)NC(=O)[C@@H]2CCCN2C1=O (Ac-CPAYSRYLDC-NH2; disulfide 1-10) | > 25 µM | 0.55 µM | > 25 µM | > 25 µM | > 25 µM | > 25 µM | 0.55 µM | 15 µM | > 25 µM | > 25 µM | 8.3 µM | > 25 µM | Non-Toxic | > 25 µM | 30% | > 25 µM | 0.398 µM | 1.77 µM | > 25 µM | 0.354 µM | Activity (CT26 [22]): inactive; inhibition in vivo at 12.3 mg/kg (CT26 [23]): 36.4%; Activity (CT26 [24]): inactive; Activity (CT26 [25]): inactive; Activity (CT26 [26]): inactive; inhibition [27]: Dose-dependent effect; Activity [28]: Non-Toxic; Activity (CT26 [29]): Active
3 | CC[C@H](C)[C@@H]1NC(=O)[C@H](Cc2ccc(O)cc2)NC(=O)[C@H](C)NC(=O)[C@H](CO)NC(=O)[C@H](Cc2ccc(O)cc2)NC(=O)[C@H](C)NC(=O)[C@@H]2CCCN2C(=O)[C@@H](N)CSSC[C@@H](C(=O)O)NC(=O)CNC1=O (H-CPAYSAYIGC-OH; disulfide 1-10) | – | – | – | – | – | – | – | – | – | – | – | – | Non-Toxic | – | – | – | – | – | – | – | Activity (MCF7): inactive; inhibition [30]: inactive; inhibition [31]: inactive
